The text below walks through data of ChEMBL document CHEMBL1154677, “Microtubule-stabilizing activity of zampanolide, a potent macrolide isolated from the Tongan marine sponge Cacospongia mycofijiensis” (J Med Chem, 2009).

The nature of assay [1]: Cytotoxicity against p-glycoprotein overexpressing human A2780AD cells by MTT cell proliferation assay. Particulars: A2780 ADR. The assay is classed as functional, cell-based. The essentials:
(§1)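 A2780 parental and P-gp-overexpressing A2780AD ovarian cells in RPMI-1640 with 10% fetal calf serum and 0.25 units/mL insulin.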

Assay [2] relates to 1A9. The assay is described as follows: Cytotoxicity against human 1A9 cells assessed as mitotic cells with multiple asters at 20 nM after 12 hrs by immunocytochemistry. The assay is classed as functional. The gist of the method:
(§2)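 1A9 cells on glass coverslips attached 24 h, then dosed at 0-20 nM for 12 h. Fixed in ice-cold methanol/acetone 1:1, blocked with 5% BSA in PBST, stained with anti-α-tubulin and Alexa 488 secondary plus DAPI, viewed by confocal microscopy. Percent of interphase cells with bundles and mitotic cells with multiple asters scored; n = 3 preparations.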

Assay [3] has as its system 1A9. Put plainly: Cytotoxicity against human 1A9 cells assessed as mitotic cells with multiple asters at 5 nM after 12 hrs by immunocytochemistry. The assay is classed as functional. The essentials: as §2
The test system of assay [4] is 1A9. The assay is described as follows: Cytotoxicity against human 1A9 cells assessed as mitotic cells with multiple asters at 10 nM after 12 hrs by immunocytochemistry. The assay is classed as functional. The gist of the method: as §2
For assay [5], the system named is 1A9. The assay is described as follows: Cytotoxicity against human 1A9 cells assessed as interphase cells with microtubule bundles at 10 nM after 12 hrs by immunocytochemistry. The assay is classed as functional. The gist of the method:
as §2

Assay [6] deals with 1A9. The assay is described as follows: Cytotoxicity against human 1A9 cells assessed as interphase cells with microtubule bundles at 5 nM after 12 hrs by immunocytochemistry. The assay is classed as functional. The essentials:
as §2

The subject of assay [7] is 1A9. The assay is described as follows: Cytotoxicity against human 1A9 cells assessed as interphase cells with microtubule bundles at 20 nM after 12 hrs by immunocytochemistry. The assay is classed as functional. The gist of the method: as §2
Assay [8] has as its system HL-60. Put plainly: Cell cycle arrest in human HL60 cells assessed as accumulation in G2/M phase at 2 to 10 nM after 16 hrs by flow cytometry. The assay is classed as functional, cell-based. The essentials:
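HL-60 cells in RPMI-1640 with 10% fetal calf serum, exposed 16 h over 2-10 nM. Propidium iodide stain, DNA content by flow cytometry, G2/M and subdiploid fractions scored.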
In general terms: In flow cytometry, cells or beads pass a laser one at a time.

Assay [9] concerns the target T1, Tubulin (Homo sapiens) (UniProt P68371+Q9H4B7+P0DPH7+P68366+Q13509+Q71U36+P04350+Q3ZCM7+P07437+P68363+Q9BQE3+Q6PEY2+Q13885+Q9BVA1+Q9BUF5). Put plainly: Induction of tubulin polymerization in human 1A9 cells after 16 hrs by Western blotting. The assay is classed as cell-based. The gist of the method: (§3)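 1A9 cells dosed for 16 h. Lysates split into soluble and particulate fractions at 14000g for 10 min, electrophoresed and immunoblotted for α-tubulin with Cy5 secondary. Percent polymerized = pellet band density / (soluble + pellet) by densitometry; four independent experiments.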
(In western blotting, separated proteins are transferred to a membrane and probed.)

The subject of assay [10] is HL-60. Put plainly: Cytotoxicity against human HL60 cells after 48 hrs by MTT assay. The assay is classed as functional, cell-based. To be noted: HL-60, 48 h. The gist of the method: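 HL-60 in RPMI-1640 with 10% fetal calf serum plus penicillin-streptomycin. 48 h drug exposure, growth by MTT dye reduction, IC50 from dose-response curves; n = 5 preparations.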
Background: Tetrazolium assays rely on reduction of a dye to a coloured formazan, in cell work by metabolically active cells.

Assay [11] has as its system A2780. Put plainly: Selectivity ratio of IC50 for p-glycoprotein overexpressing human A2780AD cells to IC50 for human A2780 cells. The assay is classed as functional. The gist of the method: as §1
Assay [12] is filed under the species Bos taurus. Put plainly: Induction of bovine tubulin polymerization at 10 uM after 1hr in presence of 1 mM GTP. The gist of the method:
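Purified bovine brain tubulin, 2 μM, in 80 mM PIPES, 0.5 mM EGTA, 2 mM MgCl2, 1 mM GTP, pH 6.9, no MAPs. Reaction started by adding drug at 10 μM, 37 °C; ethanol 1% final in controls. A340 read every 30 s for 1 h; three experiments.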

Assay [13] has as its target T1, Tubulin (Homo sapiens). The assay is described as follows: Induction of tubulin polymerization in human 1A9 cells at 100 nM after 16 hrs by Western blotting. The assay is classed as cell-based. The gist of the method: as §3
Assay [14] deals with HL-60. Put plainly: Cytotoxicity against human HL60 cells assessed as cell death at 10 nM after 48 hrs by Trypan blue exclusion test. The assay is classed as functional, cell-based. The essentials: (§4)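 HL-60 cells exposed to drug, then viability counted by Trypan blue dye exclusion at 24 h and 48 h; n = 2 preparations.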
For assay [15], the system named is A2780. The assay is described as follows: Cytotoxicity against human A2780 cells by MTT cell proliferation assay. The assay is classed as functional, cell-based.
In assay [16] the test system is 1A9. The assay is described as follows: Cytotoxicity against human 1A9 cells assessed as interphase cells with microtubule bundles at 8 nM after 12 hrs by immunocytochemistry. The assay is classed as functional. The essentials: as §2
Assay [17] has as its system 1A9. The assay is described as follows: Cytotoxicity against human 1A9 cells assessed as mitotic cells with multiple asters at 8 nM after 12 hrs by immunocytochemistry. The assay is classed as functional. The essentials: as §2
Assay [18] has as its system HL-60. The assay is described as follows: Cytotoxicity against human HL60 cells at 2 nM after 24 hrs by Trypan blue exclusion test. The assay is classed as functional, cell-based. The essentials: as §4
Assay [19] deals with HL-60. The assay is described as follows: Cytotoxicity against human HL60 cells assessed as increase in cell diameter at 8 nM after 48 hrs by Giemsa staining. The assay is classed as functional. The gist of the method: (§5)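 HL-60 cells given 2-8 nM for 48 h, cytospun onto slides, air-dried, fixed in 100% methanol, Giemsa-stained. Cell diameter measured and compared with untreated cells.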

Assay [20] concerns HL-60. Put plainly: Cytotoxicity against human HL60 cells assessed as increase in cell diameter after 48 hrs by Giemsa staining. The assay is classed as functional, cell-based. The essentials: as §5
The test system of assay [21] is 1A9. The assay is described as follows: Cytotoxicity against human 1A9 cells after 72 hrs by MTT assay. The assay is classed as functional, cell-based. Particulars: 1A9, 72 h. The gist of the method: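 1A9 ovarian carcinoma in RPMI-1640 with 10% fetal calf serum, penicillin-streptomycin and 0.25 units/mL insulin. 72 h exposure, MTT dye reduction, IC50 from dose-response curves; n = 6 preparations.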

The source made the active and inactive calls. The calls are words filed in the database; no cut-off is given here.

For orientation: IC50 means the concentration that inhibits the measured activity by half. A low value points to inhibition by little substance. As to `CC(=O)O[C@H]1C(=O)[C@@]2(C)[C@H]([C@H](OC(=O)c3ccccc3)[C@]3(O)C[C@H](OC(=O)[C@H](O)[C@@H](NC(=O)c4ccccc4)c4ccccc4)C(C)=C1C3(C)C)[C@]1(OC(C)=O)CO[C@@H]1C[C@@H]2O` [PACLITAXEL], the IC50 in [1] worked out at 415 nM. The Activity in assay [2] is given as 52.2%; in [3], 6.6%; in [4], 43.3%; in [5], 76.5%; in assay [6], 13.7%; in assay [7] it was 81.9%.

For the molecule `C=C1C[C@@H]2C/C=C/C(=O)C/C(C)=C\C=C\C(=O)O[C@H]([C@H](O)NC(=O)/C=C\C=C\C)C/C(C)=C/[C@H](C1)O2` [ZAMPANOLIDE], the IC50 in [1] turned out to be 7.5 nM; in assay [10], 4.3 nM; in assay [15], 7.1 nM; in assay [21] it was 14.3 nM. For the same molecule, the Activity in assay [2] was 57.3%; in assay [9], “Dose-dependent effect”; in assay [3], 4.3%; in assay [16], 28.6%; in assay [4], 51.4%; in [5], 55%. The Activity in [6] was 9.6%; in assay [17], 21.6%; in [7], 74.3%; in assay [19] it was 28.7 micrometer; in assay [20] it was “Dose-dependent effect”. Moreover, the outcome in assay [8], in [12], in assay [13], in assay [14] and in assay [18] was Active. Besides, the “Ratio IC50” value in [11] was found to be 1.4.
